This is a sample that favours compounds with a hit; in the whole collection about 4.7% have one here.
Mdm2-MdmX inh – inhibitors of human Mdm2/MdmX interaction; O15151+Q00987; inhibition, % at 8 µM; 330,000 compounds, 3% hits; AID 485346; SaOS-2 split-luciferase Mdm2/MdmX complementation, luminescence;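 active = inhibition of at least 50% at 8 µM in the primary screen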
Target sequence (O15151 whole entry, looked up): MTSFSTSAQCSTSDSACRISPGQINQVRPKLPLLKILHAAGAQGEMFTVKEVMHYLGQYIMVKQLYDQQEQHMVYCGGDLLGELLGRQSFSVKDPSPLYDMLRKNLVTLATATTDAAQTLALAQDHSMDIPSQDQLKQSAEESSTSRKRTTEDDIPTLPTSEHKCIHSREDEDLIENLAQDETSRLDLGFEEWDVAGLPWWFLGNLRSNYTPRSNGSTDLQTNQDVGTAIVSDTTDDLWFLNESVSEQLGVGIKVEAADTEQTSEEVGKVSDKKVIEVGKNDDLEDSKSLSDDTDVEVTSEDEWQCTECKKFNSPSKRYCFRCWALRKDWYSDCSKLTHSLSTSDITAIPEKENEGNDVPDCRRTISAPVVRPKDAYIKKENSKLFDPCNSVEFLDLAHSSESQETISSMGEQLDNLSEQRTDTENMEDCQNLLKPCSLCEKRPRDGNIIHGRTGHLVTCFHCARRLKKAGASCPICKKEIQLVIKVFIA
Target sequence (Q00987 whole entry, looked up): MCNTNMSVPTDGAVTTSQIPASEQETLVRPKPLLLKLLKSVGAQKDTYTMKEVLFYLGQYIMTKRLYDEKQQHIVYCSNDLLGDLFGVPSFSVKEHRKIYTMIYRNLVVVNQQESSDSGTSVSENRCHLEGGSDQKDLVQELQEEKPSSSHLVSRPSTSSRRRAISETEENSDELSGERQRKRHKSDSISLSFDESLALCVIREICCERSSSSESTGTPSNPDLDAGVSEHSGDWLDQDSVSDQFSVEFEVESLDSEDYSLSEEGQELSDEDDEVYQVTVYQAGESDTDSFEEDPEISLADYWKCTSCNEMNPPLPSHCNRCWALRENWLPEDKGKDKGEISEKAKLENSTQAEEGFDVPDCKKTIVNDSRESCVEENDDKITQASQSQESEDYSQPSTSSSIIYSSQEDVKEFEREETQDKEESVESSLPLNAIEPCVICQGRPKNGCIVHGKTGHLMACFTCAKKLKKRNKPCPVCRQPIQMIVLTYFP
VIM-2 inh – blocks Pseudomonas aeruginosa VIM-2 metallo-beta-lactamase | purified VIM-2, nitrocefin hydrolysis, epi-absorbance fluorescence | inhibition, % at 5.6 µM | 290,000 compounds, 0.89% hits | AID 1527;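 active = inhibition above the mean of all tested compounds plus 3 SD, cutoff set per screening run, cut at about 7.5% in these data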;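 also: red hydrolysis product quenches plate fluorescence so inhibitors raise well fluorescence; 0% = enzyme with DMSO and 100% = DMSO without enzyme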
aSyn 5UTR inh – 5' untranslated region of α-synuclein, MLPCN primary screen; alpha-synuclein 5'UTR reporter, inhibitor activity; 300,000 compounds, 0.82% hits; inhibition, % (tested at 7.5 µM); AID 1813; in the data active = inhibition above about 60%; inconclusive = no clear call, values can overlap the other calls;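 also: H4 neuroglioblastoma cells stably carrying SNCA 5'UTR luciferase fusion; 0% = DMSO wells and 100% = positive control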
697 NFkB inh – lowers PMA/ionomycin-induced NF-kB signal in 697 B cells; 697 B-cell NF-kB luciferase reporter, 16 h; inhibition, % at 4 µM; 330,000 compounds, 0.33% hits; in the data active = inhibition above about 35%
IMP-1 inh – blocks Pseudomonas aeruginosa IMP-1 metallo-beta-lactamase; purified IMP-1, nitrocefin hydrolysis, epi-absorbance fluorescence; inhibition, % at 5.6 µM; 290,000 compounds, 0.45% hits;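 active = inhibition above the mean plus 3 SD of all compounds in the same screening run, cut at about 4.5% in these data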;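 also: 0% = IMP-1 with DMSO and 100% = DMSO wells lacking enzyme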
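System: purified IMP-1 / Input: IMP-1 dispensed at 0.2 nM / Medium: 50 mM HEPES pH 7.1, 50 µM ZnSO4, 0.05% Brij 35 / Timing: 15 min enzyme–compound preincubation, then 25 min nitrocefin reaction, 25 °C / Technique: plate fluorescence quenching by hydrolysis product, ex 480/em 530 nm / Repeats: singlicate testing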
Jurkat NFkB inh – lowers PMA/ionomycin-induced NF-kB signal in Jurkat cells; PMA/ionomycin-induced NF-kB luciferase reporter, luminescence; AID 435003; 330,000 compounds, 0.53% hits; inhibition, % at 4 µM; in the data active = inhibition above about 50%
Mdm2-MdmX conf – confirmation of human Mdm2/MdmX interaction inhibitors | inhibition, % at 8 µM | shares compounds with Mdm2-MdmX inh | 10,000 compounds, 55% hits | Mdm2-MdmX binding, luminescent assay; in the data active = inhibition above about 40%
Full FLuc ctr – inhibits full-length luciferase, flagging false Mdm2/MdmX hits | AID 504607 | SaOS-2 full-length luciferase counterscreen, luminescence | 6,200 compounds, 77% hits | shares compounds with Mdm2-MdmX inh | inhibition, % at 8 µM;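 active = mean inhibition at 8 µM reaching about 37%, which flags the compound as non-specific, limit read from the data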;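 also: p53-null SaOS-2 cells with luciferase driven by a doxycycline-inducible promoter; compound on cells about two nights before reading with doxycycline added after day one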
Active calls of the source: *; ? = inconclusive; / = no result given.

SMILES	Mdm2-MdmX inh	VIM-2 inh	aSyn 5UTR inh	697 NFkB inh	IMP-1 inh	Jurkat NFkB inh	Mdm2-MdmX conf	Full FLuc ctr
O=C(CSCc1ccc(Br)cc1)NCCc1ccccc1	4	-2	4	-12	-3	6	/	/
Cn1cc(C(=O)c2ccc(Cl)cc2Cl)cc1C(=O)N/N=C(\N)COc1ccccc1	22	-3	11	18	-3	3	/	/
COc1ccc(C(CCNCc2ccc(N(C)C)cc2)c2ccccc2OC)cc1 (configuration not stated)	54*	0	2	-16	-3	8	29	/
COc1ccc(OC)c(NC(=O)c2oc3ccccc3c2NC(=O)C2CC2)c1	58*	-2	-8	0	-3	10	18	/
Oc1cc(Nc2cccnc2)cc2cccnc12	66*	/	/	-3	/	17	12	/
Cc1ccc(S(=O)(=O)CCc2nc3ccccc3n2CCC#N)cc1	62*	-4	18	2	-2	18	37	32
Cc1c(CN2CCC(C(=O)Nc3cccc(-c4cccc(Cl)c4)c3)CC2)cnn1C	58*	-5	-3	1	-1	4	10	/
Cc1cc(C)cc(C(=O)NCC(=O)OCC(=O)c2cc(C)n(CC(F)(F)F)c2C)c1	3	-2	8	-4	-3	8	/	/
CN(C)C(CNC(=O)c1cccc(S(=O)(=O)NCc2ccccc2)c1)c1ccccc1 (configuration not stated)	5	/	/	4	/	-8	/	/
Cc1ccc(SC(C)C(=O)N2CCC(C(N)=O)CC2)cc1 (configuration not stated)	21	-2	0	9	0	-3	/	/
CC1(C)Oc2ccc3ccc(=O)oc3c2[C@@H](O)[C@H]1O	2	/	/	-12	/	-5	/	/
CN1CCN(c2ccc(C(=O)c3cn(-c4ccc(F)c(Cl)c4)nn3)cc2)CC1	81*	1	-5	-48	-2	-31	42*	91*
O=C(N/N=C/c1ccc[nH]1)c1ccc(COc2cccc3cccnc23)cc1	97*	5	104*	15	-3	-4	83*	52*
CC1CN(S(=O)(=O)c2cccc(C(=O)OCc3cc(=O)oc4cc(O)ccc34)c2)CC(C)O1 (configuration not stated)	-9	0	34	-6	-4	16	/	/
CCOC(=O)c1oc2ccc(S(=O)(=O)n3nc(-c4ccccc4)cc3N)cc2c1C	28	0	-3	-13	0	33	/	/
CC1CCN(S(=O)(=O)c2ccc(NC(=O)Cn3nnc(-c4ccccc4)n3)cc2)CC1	7	-1	30	14	3	-3	/	/
N#Cc1ccc(CN2CCN(C(=O)CN3C(=O)NC4(CCCC4)C3=O)CC2)cc1	32	/	/	-11	/	3	/	/
Cc1ccc(N2C(=O)N3[C@H](c4ccc(F)cc4)[C@@H]4C(=O)N(C5CCCCC5)C(=O)[C@@H]4[C@]3(Cc3ccccc3)C2=O)cc1	61*	-4	28	-48	-3	-17	70*	57*
COc1cc2c(c(OC)c1OC)-c1ccc(N(C)CC(OC)OC)c(=O)cc1[C@@H](NC(C)=O)CC2	68*	-2	84*	-197	0	47	63*	132*
Cc1nnsc1-c1onc(C)c1C(=O)Nc1cc(Cl)cc(Cl)c1	76*	-3	10	-20	-2	-2	16	/
Cc1cc(C)n2nc(N)c(N=Nc3ccc4c(c3)OCO4)c2n1	57*	-4	-1	5	-2	-10	-26	/
Cc1c(C(=O)Nc2ccc(S(=O)(=O)N(C)C3CCN(C)CC3)cc2)oc2c(Cl)cccc12	88*	/	-52	-16	/	-4	75*	64*
COc1cc2nc(C3CC3)n(NC(=O)c3ccc(F)cc3)c(=O)c2cc1OC	17	-1	7	7	0	8	/	/
O=C(CN1C(=O)c2cccnc2Oc2ccc(Cl)cc21)NCCC1=CCCCC1	1	-2	-13	4	-1	-7	/	/
CCS(=O)(=O)c1ncc(Cl)c(C(=O)Nc2ccccc2OC)n1	96*	4	4	-244	0	43	100*	45*
SMILES	Mdm2-MdmX inh	VIM-2 inh	aSyn 5UTR inh	697 NFkB inh	IMP-1 inh	Jurkat NFkB inh	Mdm2-MdmX conf	Full FLuc ctr
O=S1(=O)CC(O)C(NCc2ccco2)C1 (configuration not stated)	-28	-2	-2	-13	-2	8	/	/
CC(=O)Nc1cc2ccccc2oc1=O	14	1	-1	-9	0	3	/	/
COc1ccc(-n2cc(-c3ccccc3)c3c(N4CCN(CCO)CC4)ncnc32)cc1	51*	3	7	-1	-5	17	16	/
CCc1ccc(OCC(=O)NNC(=O)Cc2c(F)cccc2Cl)cc1	16	/	7	-16	/	-24	/	/
O=C(CN1c2ccccc2Sc2ccccc21)NNC(=O)Nc1cccc(Cl)c1	67*	-3	-9	6	-4	2	24	90*
COc1ccc(C2C(C#N)=C(C)NC3=C2C(=O)c2ccccc23)cc1 (configuration not stated)	19	0	8	-2	-3	3	/	/
Cc1ccccc1C(=O)NCC(=O)OCCCOC(=O)CNC(=O)c1ccccc1C	-1	/	0	17	/	-3	/	/
CCOC(=O)C(=Cc1ccc(OCc2ccc([N+](=O)[O-])cc2)c(OC)c1)C(=O)OCC	99*	-3	-267	26	-4	-80	34	/
O=C1[C@@H]2Cc3c([nH]c4ccccc34)C(c3ccccc3)N2C(=O)CN1C1CCN(Cc2ccccc2)CC1 (some centres not stated)	63*	1	13	0	-1	-16	38	92*
COc1ccc(-c2cc(C3CCN(c4cc(Cl)nc(N)n4)CC3)[nH]n2)cc1	18	-1	39	-60	-1	3	/	/
COc1ccc2sc(-c3ccc(S(C)(=O)=O)cc3)c(C#CCO)c2c1	11	/	/	-57	/	-9	/	/
O=C(Nc1cccc2ccccc12)NC1Cc2ccccc2C1	79*	-1	-32	19	-3	9	3	/
COc1ccc(NC(C)=O)cc1S(=O)(=O)N(C)Cc1c(C)nn(-c2ccccc2)c1C	-6	/	/	-7	/	2	/	/
Oc1ccc(/C=N/Nc2nc(-c3ccc(Cl)cc3)cc(C(F)(F)F)n2)cc1	57*	-1	0	-5	-5	-16	22	/
COc1cc(C(=O)N/N=C/c2ccsc2C)cc(OC)c1OC	77*	-2	92*	-48	-2	44	67*	89*
Cc1nc(N2CCCCC2)sc1C(=O)c1ccc(Cl)c([N+](=O)[O-])c1	69*	-2	-6	4	-3	-6	24	/
CC(=O)Nc1ccc(/C=C/C(=O)c2ccc3c(c2)OCCO3)cc1	-15	1	-41	8	-2	5	/	/
Cn1c(N)c(C(=O)COC(=O)/C=C/c2ccc(S(=O)(=O)N3CCOCC3)cc2)c(=O)n(C)c1=O	4	2	-8	-4	1	-3	/	/

Compound activity from PubChem.
